# Assay outcomes from PubChem BioAssay.
# The list is not random: actives were taken first. Their share in the collection is about 3.9%.
# TAAR1 ag: human TAAR1 agonists, primary screen, Fluo-8 calcium fluorescence, CHO RD-HGA16 cells. activation, % at 3 µM. AID 624467, 2012. vehicle wells 0%, saturating PEA agonist 100%. 360,000 compounds, 0.99% hits;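 active = activation above the mean activation of all test compounds in the run plus 3 SD, cut at about 38% in these data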
# Target sequence (Q96RJ0 whole entry, looked up): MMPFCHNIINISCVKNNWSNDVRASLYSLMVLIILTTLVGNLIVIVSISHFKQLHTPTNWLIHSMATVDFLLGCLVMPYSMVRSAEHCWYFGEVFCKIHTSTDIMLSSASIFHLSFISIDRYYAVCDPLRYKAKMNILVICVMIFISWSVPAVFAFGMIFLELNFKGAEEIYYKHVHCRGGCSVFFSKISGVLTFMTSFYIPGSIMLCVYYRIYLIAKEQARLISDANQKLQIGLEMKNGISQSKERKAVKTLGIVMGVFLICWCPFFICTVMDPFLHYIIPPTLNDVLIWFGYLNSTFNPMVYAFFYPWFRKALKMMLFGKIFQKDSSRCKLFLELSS
#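 Signal – calcium-sensitive Fluo-8 signal, excitation 470-495, emission 515-575 nm · System – RD-HGA16 (CHO) cells co-expressing Gα16 and hTAAR1 · Incubation – 17-24 h seeding, 75 min 37 °C dye, 30 min RT · Compound dosing – 3 µM single concentration · Repeats – no replicates (n 1)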
# CHO parental Ca: ATP-evoked calcium signal inhibitors, parental CHO, primary screen, counter-screen for OX1R antagonist project, cell-based, fluorescence, Fluo-8 calcium dye. parental CHO-K1, ATP-induced calcium, Fluo-8 fluorescence. inhibition, % at 5.6 µM. 330,000 compounds, 0.63% hits. AID 463079, 2010;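 active = inhibition above that plate's mean sample inhibition plus 3 SD, cut at about 26% in these data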;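 also: 0% = ATP-challenged DMSO wells and 100% = DMSO wells without ATP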
#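 test system = CHO parental line | reagent = ATP stimulus | measured by = intracellular calcium via Fluo-8 no-wash fluorescent dye | control set = ATP and no-ATP DMSO wells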
# TAAR1 antag: human TAAR1 antagonists, primary screen, Fluo-8 calcium fluorescence, CHO RD-HGA16 cells. AID 624466, 2012. inhibition, % at 3 µM. Trace amine-associated receptor 1 (Homo sapiens), Q96RJ0. antagonist. 360,000 compounds, 1.5% hits;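 active = inhibition above a per-plate cutoff, the mean inhibition of test compounds on that plate plus 3 SD, cut at about 49% in these data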;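 also: 0% = DMSO plus EC80 beta-PEA response and 100% = DMSO alone without agonist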
#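 Test system: CHO RD-HGA16 cells bearing hTAAR1 | Reagent: β-PEA, EC80 | Compound dosing: 3 µM, single point | Schedule: Dye loading 75 min at 37 °C, then 30 min room temperature | Signal: Calcium fluorescence with Fluo-8 | Evaluation: Percent inhibition of PEA-evoked calcium signal, max/basal emission ratio | Control set: DMSO-only wells and EC80 β-PEA-stimulated wells | Repeats: Singlicate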
# OX1R antag-1: OX1R (HCRTR1) antagonists, primary screen, fluorescence, CHO/OX1R cells, Fluo-8 calcium, orexin A; Orexin/Hypocretin receptor type 1 (Homo sapiens), O43613; Fluo-8 calcium fluorescence; inhibition, % at 5 µM; 330,000 compounds, 0.43% hits;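 active = inhibition above its plate's threshold, mean inhibition of all tested compounds on the plate plus 3 SD, cut at about 37% in these data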;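 also: 0% = orexin A challenge wells and 100% = SB-334867-A antagonist wells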
# OX1R antag-2: antagonists of human orexin 1 receptor (OX1R). inhibition, % at 6.6 µM. AID 485270, 2010. OX1R-expressing cells, FRET antagonist read-out. 330,000 compounds, 1.8% hits; in the data active = inhibition mostly above about 38%, no sharp cut-off; inactive = mostly below about 40%;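 also: 0% = agonist challenge alone and 100% = reference antagonist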
# OX1R Fluo8 conf: OX1R (HCRTR1) antagonists, confirmation, fluorescence, CHO/OX1R cells, Fluo-8 calcium, orexin A. shares compounds with OX1R antag-1. orexin A calcium Fluo-8 fluorescence. inhibition, % at 5 µM. 1,100 compounds, 38% hits; in the data active = inhibition above about 29%;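 also: 0% = agonist challenge alone and 100% = reference antagonist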
# CHO Ca counter: ATP-evoked calcium inhibition in parental CHO, counter-screen for OX1R antagonist project, cell-based, fluorescence, CHO-K1, triplicate; 1,100 compounds, 9.3% hits; ATP-induced calcium, Fluo-8 fluorescence; AID 492965, 2010; inhibition, % at 5.6 µM; shares compounds with OX1R antag-1;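 active = inhibition above a per-plate limit, the mean inhibition of that plate's test compounds plus 3 SD, cut at about 25% in these data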;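 also: 0% = ATP challenge with DMSO and 100% = DMSO without ATP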
# Active calls of the source: *; . = not tested or not shown.
SMILES,TAAR1 ag,CHO parental Ca,TAAR1 antag,OX1R antag-1,OX1R antag-2,others
COc1cc2c(cc1/C=C/[N+](=O)[O-])OCO2,0,.,-17,.,.,
CCN(CC)S(=O)(=O)c1cc(NC(=O)C(C)N2CC=C(c3ccccc3)CC2)ccc1C (stereo not drawn),0,43*,4,-31,11,
O=[N+]([O-])c1ccc(N2CCCC2)c(F)c1Br,2,5,21,-8,26,
CCCCCCCCn1sccc1=O,20,8,2,37*,10,OX1R Fluo8 conf=36*;CHO Ca counter=21
NP(=O)(Oc1ccccc1)Oc1ccccc1,2,.,7,.,.,
CCCCn1c(=O)c(C(=O)Nc2ccccc2S(N)(=O)=O)c(O)c2ccccc21,4,-21,-13,-11,35*,
Cn1cc(/C=C2\C(=O)NC(=O)N(c3ccccc3)C2=O)c2ccccc21,15,0,6,54*,9,OX1R Fluo8 conf=-5;CHO Ca counter=-5
CCN(CCCl)c1cc(CN(C)C)cc(NC(=O)c2ccc(C(=O)Nc3cc(CN(C)C)cc(N(CC)CCCl)c3)cc2)c1,-1,.,-3,.,.,
COC(=O)C1=C(c2ccc3ccccc3c2)C[C@@H]2CC[C@H]1N2C(=O)N1CCCCC1,17,-22,19,-11,3,
COc1ccc(CC2C(=O)NC(C)C(=O)N(C)C3C(=O)N(C)C(Cc4ccc(O)c(c4)Oc4ccc(cc4)C3O)C(=O)NC(C)C(=O)NC(C)C(=O)N2C)cc1 (stereo not drawn),1,.,-10,.,.,
Cn1c(O)c(/C=C2/C=CC=N2)c(=O)[nH]c1=O,-1,-14,10,4,50*,
C[C@]12CCC(=O)C[C@H]1CC[C@@H]1[C@@H]2CC[C@]2(C)[C@@H](O)CC[C@@H]12,.,8,.,-12,13,
CN1C(=O)N(C)C(=O)C(NS(=O)(=O)c2ccc(N)cc2)(c2ccccc2)C1=O,2,.,-29,.,.,
CCN1C(=O)C(=Cc2ccc(N3CCOCC3)o2)C(=O)N(CC)C1=S,40*,4,-2,6,9,
Fc1ccccc1CCNCc1cccc2ccccc12,8,-24,15,-28,6,
CC1CN(c2ccc([N+](=O)[O-])c3cccnc23)CC(C)N1 (stereo not drawn),-1,5,-13,-24,79*,
Cc1c(OC(=O)N(C)C)ccc2c1O/C(=C\c1ccco1)C2=O,1,.,-1,.,.,
CSCCC(c1nnnn1C1CCCCC1)N1CCC(n2c(=O)[nH]c3ccccc32)CC1 (stereo not drawn),20,.,62*,.,.,
CC(=O)Nc1ccccc1C(=O)OCC(=O)c1ccc2ccccc2c1,9,17,36,44*,27,OX1R Fluo8 conf=32*;CHO Ca counter=7
COC(=O)C1=C(c2cccc(OCc3ccccc3)c2)C[C@@H]2CC[C@H]1N2C(=O)NCc1ccccc1OC,1,-7,19,52*,10,OX1R Fluo8 conf=-7;CHO Ca counter=-5
COc1cccc(C(c2nnnn2C(C)(C)C)N2CCC3(CC2)C(=O)NCN3c2ccccc2)c1OC (stereo not drawn),9,.,30,.,.,
Oc1ccc2c3c1O[C@H]1c4[nH]c5ccccc5c4C[C@@]4(O)C(C2)N(CC2CC2)CC[C@]314,.,-3,.,-5,6,
COc1ccc(-n2c(/C=C/c3ccc(O)c(O)c3)nc3ccccc3c2=O)cc1,11,-12,50*,2,7,
CC(C)OP(=O)(Oc1ccc(C(O)C(Cl)(Cl)Cl)cc1)OC(C)C (stereo not drawn),5,-13,-11,0,59*,
CCN(CC)c1ccc(CNCCc2ccccc2F)cc1,40*,-6,-4,-16,2,
SMILES,TAAR1 ag,CHO parental Ca,TAAR1 antag,OX1R antag-1,OX1R antag-2,others
COc1ccc(OC(=O)N(C)C[C@H]2OCc3cnnn3CCCC(=O)N([C@H](C)CO)C[C@H]2C)cc1,4,.,-15,.,.,
CCOc1ccc(-n2c(O)c(N=Nc3ccc([N+](=O)[O-])cc3)c(=O)[nH]c2=O)cc1,3,-12,-19,-34,76*,
CC1=CC2OC3CC4OC(=O)C=CC=CC(=O)OCCC(C)C(O)C(=O)OCC2(CC1)C4(C)C31CO1 (stereo not drawn),28,.,89*,.,.,
CN1/C(=C\C=C\C2=[N+](C)c3ccc4ccccc4c3C2(C)C)C(C)(C)c2ccccc21,.,97*,.,103*,-4,
C[C@@H]1CN([C@@H](C)CO)C(=O)CCCn2nncc2CO[C@H]1CN(C)C(=O)Oc1ccccc1,1,.,-3,.,.,
COC(=O)C1=C(c2ccc(F)cc2OCc2ccccc2)C[C@@H]2CC[C@H]1N2C(=O)NCc1ccc(C)cc1,7,-3,60*,56*,22,OX1R Fluo8 conf=-3;CHO Ca counter=-15
NC1CCc2cc(O)c(O)cc2C1 (stereo not drawn),39*,0,-28,3,23,
Cc1cccn2c(=O)c3c(nc12)N1CCc2ccccc2C1C1(C3)C(=O)NC(=O)N(C)C1=O (stereo not drawn),22,-21,43,-14,6,
CCOc1ccc(Cl)cc1CNCCc1ccc(F)cc1,15,-28,-6,-35,9,
C1=CC(Cc2cncs2)c2ccccc21 (stereo not drawn),12,-22,6,-11,3,
CC(=O)N(C)C1=Nc2ccc(Cl)cc2C(c2ccccc2)=[N+]([O-])C1,2,.,-3,.,.,
CCCCn1c(=O)c(C(=O)Nc2ncccc2C)c(O)c2ccccc21,55*,-11,7,-19,-1,
CCOC(=O)[C@]12Cc3cc(Cl)ccc3[C@H]1N(C1CCCCC1)C(=O)c1cc(OC)ccc12,2,.,63*,.,.,
CN1/C(=C\C=Nc2ccccc2)C(C)(C)c2ccccc21,14,27,1,18,17,
CC(C)(O)C(=O)Nc1ccc([N+](=O)[O-])c(C(F)(F)F)c1,4,-2,5,4,8,
COc1ccc(CC2=NCCc3cc(OC)c(OC)cc32)cc1OC,1,.,10,.,.,
